Here are results for 1 molecule from ChEMBL document CHEMBL5550111, “Design, synthesis and biological evaluation of aryloxy thiophosphoramidate triesters of anticancer nucleoside analogues” (Bioorg Med Chem, 2024).

SMILES strings stand for the structures.

Data set [1] has as its system OVCAR-3. In words: Cytotoxicity against human OVCAR-3 cells assessed as maximum inhibition of cell viability upto 198 uM incubated for 72 hrs by MTS assay relative to control. It counts as functional. The following applies: up to 198 µM. The procedure, abridged: (§1)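 Cells seeded at 0.5 to 100 × 10^3 per well the day before drug addition, then exposed to compound for 72 h. MTS added afterwards, with a further 4 h at 37 °C, and absorbance read. Tested in duplicate at 9 serial 3.16-fold dilutions, top concentration 198 μM. MI% is the maximum inhibition of viability across the tested range.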
(In general: Formazan colour is commonly taken as a measure of viable cells.)

The test system of data set [2] is COLO 205. The experiment in a line: Cytotoxicity against human COLO 205 cells assessed as maximum inhibition of cell viability upto 198 uM incubated for 72 hrs by MTS assay relative to control. It counts as functional. The following applies: up to 198 µM. The procedure, abridged:
as §1

The test system of data set [3] is HT-29. In words: Cytotoxicity against human HT-29 cells assessed as inhibition of cell viability incubated for 72 hrs by MTS assay. The format is functional, cell-based. The following applies: HT-29, 72 h. The procedure, abridged: (§2)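 Cells seeded at 0.5 to 100 × 10^3 per well the day before treatment, then exposed for 72 h to 9 serial concentrations (3.16-fold dilutions, top 198 μM), in duplicate. MTS added for a final 4 h at 37 °C and absorbance read. IC50 is the concentration giving 50% loss of viability. MI% is the maximum inhibition over the tested range.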

Data set [4] has as its system COLO 205. The experiment in a line: Cytotoxicity against human COLO 205 cells assessed as inhibition of cell viability incubated for 72 hrs by MTS assay. The following applies: COLO 205, 72 h. It counts as functional, cell-based. The essentials:
as §2

The test system of data set [5] is SK-MES-1. In words: Cytotoxicity against human SK-MES-1 cells assessed as inhibition of cell viability incubated for 72 hrs by MTS assay. It counts as functional, cell-based. Conditions: SK-MES-1, 72 h. The procedure, abridged:
as §2

The subject of data set [6] is RPMI-8226. The experiment in a line: Cytotoxicity against human RPMI-8226 cells assessed as inhibition of cell viability incubated for 72 hrs by MTS assay. The format is functional, cell-based. The following applies: RPMI-8226, 72 h. The procedure, abridged:
as §2

Data set [7] relates to MIA PaCa-2. In words: Cytotoxicity against human MIA PaCa-2 cells assessed as maximum inhibition of cell viability upto 198 uM incubated for 72 hrs by MTS assay relative to control. It counts as functional. Conditions: up to 198 µM. The essentials: as §1
The test system of data set [8] is MIA PaCa-2. The experiment in a line: Cytotoxicity against human MIA PaCa-2 cells assessed as inhibition of cell viability incubated for 72 hrs by MTS assay. It counts as functional, cell-based. Conditions: MIA PaCa-2, 72 h. The procedure, abridged:
as §2

Data set [9] deals with HepG2. In words: Cytotoxicity against human HepG2 cells assessed as inhibition of cell viability incubated for 72 hrs by MTS assay. The format is functional, cell-based. The following applies: HepG2, 72 h. The procedure, abridged: as §2
Data set [10] relates to SK-MES-1. The experiment in a line: Cytotoxicity against human SK-MES-1 cells assessed as maximum inhibition of cell viability upto 198 uM incubated for 72 hrs by MTS assay relative to control. Conditions: up to 198 µM. The format is functional. The procedure, abridged:
as §1

The subject of data set [11] is RT112/84. The experiment in a line: Cytotoxicity against human RT112/84 cells assessed as maximum inhibition of cell viability upto 198 uM incubated for 72 hrs by MTS assay relative to control. It counts as functional. The following applies: up to 198 µM. The procedure, abridged: as §1
For data set [12], the system named is RPMI-8226. The experiment in a line: Cytotoxicity against human RPMI-8226 cells assessed as maximum inhibition of cell viability upto 198 uM incubated for 72 hrs by MTS assay relative to control. It counts as functional. The following applies: up to 198 µM. The essentials: as §1
The test system of data set [13] is HepG2. The experiment in a line: Cytotoxicity against human HepG2 cells assessed as maximum inhibition of cell viability upto 198 uM incubated for 72 hrs by MTS assay relative to control. It counts as functional. Conditions: up to 198 µM. The essentials:
as §1

Data set [14] has as its system OVCAR-3. The experiment in a line: Cytotoxicity against human OVCAR-3 cells assessed as inhibition of cell viability incubated for 72 hrs by MTS assay. It counts as functional, cell-based. Conditions: OVCAR-3, 72 h. The procedure, abridged:
as §2

Data set [15] has as its system NCI-H1975. The experiment in a line: Cytotoxicity against human NCI-H1975 cells assessed as inhibition of cell viability incubated for 72 hrs by MTS assay. The following applies: NCI-H1975, 72 h. It counts as functional, cell-based. The procedure, abridged: as §2
The nature of data set [16]: Prodrug activation assessed as carboxypeptidase Y (unknown origin) mediated (2S)-2-[[[(2R,3S,5R)-[…]-3-hydroxy-tetrahydrofuran-2-yl]methoxy-hydroxy-phosphoryl]amino]propanoic acid formation from intermediate (2S)-2-[[[(2R,3S,5R)-5-(5-fluoro-2,4-dioxo-pyrimidin-1-yl)-3-hydroxy-tetrahydrofuran-2-yl]methoxy-(1-naphthyloxy)phosphinothioyl]amino]propanoic acid at 5 mg measured for 48 hrs by 31P-NMR assay. The following applies: […]. The procedure, abridged:
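Thiophosphoramidate (5 mg, about 0.008 mmol) dissolved in 150 µL acetone-d6, with 300 µL TRIZMA buffer pH 7.6 added. Enzymatic conversion followed by 31P-NMR.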

Data set [17] has as its system NCI-H1975. The experiment in a line: Cytotoxicity against human NCI-H1975 cells assessed as maximum inhibition of cell viability upto 198 uM incubated for 72 hrs by MTS assay relative to control. Conditions: up to 198 µM. The format is functional. The procedure, abridged:
as §1

Data set [18] deals with RT112/84. The experiment in a line: Cytotoxicity against human RT112/84 cells assessed as inhibition of cell viability incubated for 72 hrs by MTS assay. It counts as functional, cell-based. Conditions: RT112/84, 72 h. The essentials: as §2
Data set [19] concerns HT-29. The experiment in a line: Cytotoxicity against human HT-29 cells assessed as maximum inhibition of cell viability upto 198 uM incubated for 72 hrs by MTS assay relative to control. The format is functional. The following applies: up to 198 µM. The essentials: as §1

On to `C[C@H](NP(=S)(OC[C@H]1O[C@@H](n2cc(F)c(=O)[nH]c2=O)C[C@@H]1O)Oc1cccc2ccccc12)C(=O)OCc1ccccc1` (some centres undefined), for which the Imax is recorded as 100% in data set [1]; 100% in data set [2]; 100% in data set [7]; 97% in data set [10]; 97% in data set [11]; 100% in data set [12]. The Imax in [13], in data set [17] and in data set [19] was 100% in each case. Further, the IC50 came to 2.81 µM in data set [3]; 4 µM in data set [4]; 2.49 µM in data set [5]; 6.63 µM in data set [6]; 2.69 µM in data set [8]; 25.5 µM in data set [9]. Besides, the IC50 in data set [14] worked out at 21.5 µM; in data set [15], 100 µM; in [18] it was 2.49 µM. Besides, the Drug metabolism entry in data set [16] was “Metabolite_Detected”.

Broadly, the IC50 is the concentration at which inhibition is half-maximal.
